From ChEMBL document CHEMBL4613283, “Synthesis, Antiproliferative Effect, and Topoisomerase II Inhibitory Activity of 3-Methyl-2-phenyl-1H-indoles” (2020)
The source made the active and inactive calls. The calls are words filed in the database; no cut-off is given here.

Columns and labels:
A2780 [1] = experiment: Growth inhibition of human A2780 cells incubated for 72 hrs by trypan blue assay; type: functional; conditions: A2780, 72 h
In short: (§1)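 HeLa, A2780 and MSTO-211H human tumor cells; GI50 taken as the concentration (μM) inhibiting growth of 50% of cells relative to an untreated control culture; mean ± SD of at least three independent experiments.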

[2] = target: DNA topoisomerase 2-alpha (Homo sapiens) (UniProt P11388); experiment: Inhibition of recombinant human topoisomerase 2 alpha-mediated relaxation of supercoiled pBR322 DNA at 100 uM incubated for 30 mins by ethidium bromide staining based agarose gel electrophoresis method
Chain of DNA topoisomerase 2-alpha (Homo sapiens) (P11388 whole entry): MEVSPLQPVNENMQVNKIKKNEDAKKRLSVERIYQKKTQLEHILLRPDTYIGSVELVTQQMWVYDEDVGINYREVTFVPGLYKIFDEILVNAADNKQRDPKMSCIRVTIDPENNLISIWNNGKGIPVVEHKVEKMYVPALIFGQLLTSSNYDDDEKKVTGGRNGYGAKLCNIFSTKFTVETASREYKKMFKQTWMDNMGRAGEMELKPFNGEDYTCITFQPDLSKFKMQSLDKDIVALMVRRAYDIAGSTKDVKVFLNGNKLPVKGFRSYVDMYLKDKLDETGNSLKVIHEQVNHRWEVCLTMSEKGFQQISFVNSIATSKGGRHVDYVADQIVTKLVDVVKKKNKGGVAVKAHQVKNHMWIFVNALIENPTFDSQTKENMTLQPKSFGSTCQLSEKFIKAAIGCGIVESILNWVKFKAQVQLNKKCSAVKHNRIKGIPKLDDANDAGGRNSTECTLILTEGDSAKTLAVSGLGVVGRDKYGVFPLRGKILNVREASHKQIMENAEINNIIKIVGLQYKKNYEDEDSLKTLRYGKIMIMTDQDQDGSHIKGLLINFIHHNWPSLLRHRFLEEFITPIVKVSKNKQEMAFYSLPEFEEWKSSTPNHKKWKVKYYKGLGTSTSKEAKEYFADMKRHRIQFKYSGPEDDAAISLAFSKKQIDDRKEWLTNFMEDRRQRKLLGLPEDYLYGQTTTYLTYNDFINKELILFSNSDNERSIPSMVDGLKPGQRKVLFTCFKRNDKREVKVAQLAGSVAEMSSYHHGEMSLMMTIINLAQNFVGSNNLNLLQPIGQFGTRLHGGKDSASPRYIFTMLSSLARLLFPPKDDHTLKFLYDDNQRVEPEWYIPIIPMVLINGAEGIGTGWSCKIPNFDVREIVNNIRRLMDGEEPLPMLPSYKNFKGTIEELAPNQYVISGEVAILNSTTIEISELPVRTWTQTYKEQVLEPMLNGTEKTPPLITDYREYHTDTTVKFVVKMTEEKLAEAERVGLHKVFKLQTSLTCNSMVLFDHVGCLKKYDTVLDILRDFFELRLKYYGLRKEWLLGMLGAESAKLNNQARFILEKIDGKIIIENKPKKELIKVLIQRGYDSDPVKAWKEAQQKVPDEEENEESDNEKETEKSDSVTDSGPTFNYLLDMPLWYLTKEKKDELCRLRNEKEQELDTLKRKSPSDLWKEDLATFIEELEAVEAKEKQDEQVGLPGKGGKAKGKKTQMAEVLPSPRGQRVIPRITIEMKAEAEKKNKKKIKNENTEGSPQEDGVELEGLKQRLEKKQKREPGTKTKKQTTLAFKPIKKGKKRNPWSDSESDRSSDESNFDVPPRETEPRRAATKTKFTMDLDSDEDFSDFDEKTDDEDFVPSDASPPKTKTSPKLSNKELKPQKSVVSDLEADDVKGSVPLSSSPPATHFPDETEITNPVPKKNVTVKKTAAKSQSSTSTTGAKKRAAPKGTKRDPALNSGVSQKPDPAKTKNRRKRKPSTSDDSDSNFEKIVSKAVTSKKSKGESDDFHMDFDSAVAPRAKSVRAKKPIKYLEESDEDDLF
In short: (§2)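 Supercoiled pBR322 plasmid incubated with human recombinant topoisomerase II without or with compound at 100 μM, or at 25 and 50 μM; m-AMSA 20 μM as reference; relaxation inhibition judged from electrophoretic pattern of supercoiled DNA versus relaxed topoisomers.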

MSTO-211H = experiment: Growth inhibition of human MSTO-211H cells incubated for 72 hrs by trypan blue assay; type: functional; in short: as §1
HeLa = experiment: Growth inhibition of human HeLa cells incubated for 72 hrs by trypan blue assay; type: functional; in short: as §1
A2780 [3] = experiment: Induction of apoptosis in human A2780 cells assessed as increase in sub-G0 accumulation at 50 uM incubated for 28 hrs by propidium iodide staining based flow cytometry relative to control; type: functional
In short: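 A2780 cells treated 28 h at 10 and 50 μM alongside untreated control, stained with propidium iodide, DNA content per cell measured by flow cytometry; apoptotic fraction taken as sub-G0 (hypodiploid) peak.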

[4] = target: DNA topoisomerase 2-alpha (Homo sapiens) (UniProt P11388); experiment: Inhibition of recombinant human topoisomerase 2 alpha-mediated relaxation of supercoiled pBR322 DNA at 50 uM incubated for 30 mins by ethidium bromide staining based agarose gel electrophoresis method relative to control; in short: as §2
A2780 [5] = experiment: Induction of apoptosis in human A2780 cells assessed as decrease of mitochondrial membrane potential incubated for 28 hrs by JC-1 staining based flow cytometry
A2780 [6] = experiment: Induction of apoptosis in human A2780 cells assessed as polarization of mitochondrial membrane potential at 50 uM incubated for 28 hrs by JC-1 staining based flow cytometry (reference value: 96.1 %); type: functional
In short: (§3)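 A2780 cells exposed 28 h to increasing concentrations versus untreated control, stained with JC-1 and analysed by flow cytometry; mitochondrial potential read as red aggregate versus green monomer fluorescence; percentages of cells with polarized and depolarized mitochondria reported.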

[7] = target: DNA topoisomerase 2-alpha (Homo sapiens) (UniProt P11388); experiment: Inhibition of recombinant human topoisomerase 2 alpha-mediated relaxation of supercoiled pBR322 DNA at 25 uM incubated for 30 mins by ethidium bromide staining based agarose gel electrophoresis method; in short: as §2
A2780 [8] = experiment: Induction of apoptosis in human A2780 cells assessed as polarization of mitochondrial membrane potential at 10 uM incubated for 28 hrs by JC-1 staining based flow cytometry (reference value: 96.1 %); type: functional; in short: as §3
A2780 [9] = experiment: Induction of apoptosis in human A2780 cells assessed as depolarization of mitochondrial membrane potential at 10 uM incubated for 28 hrs by JC-1 staining based flow cytometry (reference value: 3.8 %); type: functional; in short: as §3
A2780 [10] = experiment: Induction of apoptosis in human A2780 cells assessed as depolarization of mitochondrial membrane potential at 50 uM incubated for 28 hrs by JC-1 staining based flow cytometry (reference value: 3.8 %); type: functional; in short: as §3
[11] = target: DNA topoisomerase 2-alpha (Homo sapiens) (UniProt P11388); experiment: Inhibition of recombinant human topoisomerase 2 alpha-mediated relaxation of supercoiled pBR322 DNA at 50 uM incubated for 30 mins by ethidium bromide staining based agarose gel electrophoresis method; in short: as §2
[12] = target: DNA topoisomerase 2-alpha (Homo sapiens) (UniProt P11388); experiment: Inhibition of recombinant human topoisomerase 2 alpha-mediated relaxation of supercoiled pBR322 DNA at 100 uM incubated for 30 mins by ethidium bromide staining based agarose gel electrophoresis method relative to control; in short: as §2

GI50 (A2780 [1]) [µM]	inhibition [2]	GI50 (HeLa) [µM]	Structure (SMILES)	GI50 (MSTO-211H) [µM]	other results
3.1	Active	11	Cc1c(-c2ccc(O)cc2)n(CCCCOc2ccccc2)c2ccccc12	3.3	
13	inactive	> 20	CCOC(=O)Cn1c(-c2ccc(O)cc2)c(C)c2ccccc21	> 20	
4.3	Active	10	Cc1c(-c2ccc(O)c(O)c2)n(CCCCOc2ccccc2)c2ccc(O)cc12	3.4	
0.027		0.031	COc1cc(NS(C)(=O)=O)ccc1Nc1c2ccccc2nc2ccccc12 [AMSACRINE]	0.019	
11	Active	16	Cc1c(-c2ccc(O)cc2)[nH]c2ccc(O)cc12	> 20	inhibition [7]: inactive; inhibition [11]: inactive
> 20		> 20	Cc1c(-c2ccc(OC(=O)c3c[nH]cn3)cc2)[nH]c2ccccc12	> 20	
8.4	Active	> 20	CCCn1c(-c2ccc(O)c(O)c2)c(C)c2cc(O)ccc21	> 20	
2.2		> 20	Cc1c(-c2ccc(O)c(O)c2)[nH]c2ccc(O)cc12	> 20	inhibition [7]: Active; inhibition [11]: Active; inhibition [12]: 100%

Second part, the compound before the results:

Structure (SMILES)	GI50 (A2780 [1]) [µM]	inhibition [2]	GI50 (HeLa) [µM]	GI50 (MSTO-211H) [µM]	other results
Cc1c(-c2ccc(O)cc2)n(CCCCOc2ccccc2)c2ccc(O)cc12	2	Active	4	2.9	
O=c1c(O)c(-c2ccc(O)c(O)c2)oc2cc(O)cc(O)c12 [QUERCETIN]	19.7		17.7	> 20	
Cc1ncsc1C(=O)Oc1ccc(-c2[nH]c3ccccc3c2C)cc1	13		> 20	> 20	
Cc1c(-c2ccc(O)cc2)n(CCCOc2ccccc2)c2ccc(O)cc12	2.2	Active	4.4	2.4	Activity (A2780 [3]): 30%; inhibition [4]: 100%; Activity (A2780 [5]): Dose-dependent effect; Activity (A2780 [6]): 57.7%; inhibition [7]: Active; Activity (A2780 [8]): 87%; Activity (A2780 [9]): 12.6%; Activity (A2780 [10]): 42.2%; inhibition [11]: Active
Cc1c(-c2ccc(O)cc2)n(CC(=O)O)c2ccccc12	> 20	inactive	> 20	> 20	
Cc1c(-c2ccc(O)c(O)c2)n(C)c2ccc(O)cc12	14	inactive	> 20	> 20	
CCCn1c(-c2ccc(O)cc2)c(C)c2cc(O)ccc21	2.3	Active	7.9	2.9	
COc1ccc2c(c1)c(C)c(-c1ccc(OC)c(OC)c1)n2CCCCOc1ccccc1	17	inactive	> 20	13	
Cc1c(-c2ccc(O)cc2)[nH]c2ccccc12	> 20		> 20	> 20	
Cc1c(-c2ccc(O)cc2)n(CCOc2ccccc2)c2ccc(O)cc12	4.7	Active	15	7.6	
CCCn1c(-c2ccc(O)cc2)c(C)c2ccccc21	9	inactive	> 20	7.1	
Cc1c(-c2ccc(O)c(O)c2)n(CCCOc2ccccc2)c2ccc(O)cc12	7.4	Active	18	7.1	
